Only some compounds are listed: those with a hit (about 4.9% of all), similar ones and a draw of the others.
STAT1 inh – inhibitors of IFN-gamma induced STAT1 signaling. NIH 3T3 STAT1-luciferase reporter, luminescence. inhibition, % at 5.5 µM. 200,000 compounds, 0.35% hits;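 active = inhibition above a set limit, the mean inhibition across all tested compounds plus 3 SD, cut at about 34% in these data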;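 also: 0% = IFN-gamma with DMSO and 100% = IFN-gamma with 300 µM nifuroxazide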
STAT3 inh – reduces IL-6 driven STAT3 reporter signal; 190,000 compounds, 0.89% hits; inhibition, % at 5.5 µM; U3A cells, IL-6 STAT3-luciferase reporter, luminescence; host cell line lacks STAT1;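 active = inhibition above the mean inhibition across all screened compounds plus 3 SD, cut at about 44% in these data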;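 also: 0% = DMSO only wells and 100% = 100 µM nifuroxazide control wells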
STAT1 act – increases IFN-gamma driven STAT1 reporter signal. NIH 3T3 STAT1-luciferase reporter, luminescence; 100% = IFN-gamma alone, no compound. activation (% of control), % at 5.5 µM. 200,000 compounds, 2.6% hits. AID 932;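 active = activation above the screen-wide mean activation plus 3 SD, cut at about 130% in these data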;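 also: raw ratio to IFN-gamma control signal so 100% means no change and 0% no light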
NF-kB neuron act – raises NF-kB expression in human neuronal cells. NF-kB reporter expression; active compounds read high. 190,000 compounds, 1.6% hits. fold change at 12.5 µM; in the data active = fold change above about 3.3
APP 5'UTR act – activates APP 5'UTR luciferase reporter. AID 1276. SH-SY5Y APP 5'UTR luciferase reporter, luminescence; zero percent = DMSO vehicle wells. 190,000 compounds, 1% hits. activation, % at 2 µM;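 active = activation above a set limit, based on mean plus 3 SD of controls, cut at about 140% in these data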
STAT3 activator – STAT3 signaling activation; U3A cells, IL-6 STAT3-luciferase reporter, luminescence; 100% = signal with IL-6 EC80 alone; 190,000 compounds, 0.91% hits; activation (% of control), % at 5.6 µM; AID 871;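 active = activation above the screen-wide mean of compound activation plus 3 SD, cut at about 130% in these data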;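 also: 0% = background luminescence of wells with medium and substrate only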
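Material: human STAT1-deficient U3A cells with stable STAT3-luciferase reporter / Probe or stimulus: IL-6 stimulus at 33 ng/mL final / Schedule: 1 h compound pre-exposure, 6 h IL-6 stimulation, 37 °C / Technique: luminescence / Read-out basis: percent of IL-6-only median luminescence / Control set: IL-6-only high control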
The depositor's hits bear a star; x = no result shown.

SMILES	STAT1 inh	STAT3 inh	STAT1 act	NF-kB neuron act	APP 5'UTR act	STAT3 activator
COc1ccc(C2CC(=O)c3ccccc3O2)cc1 (configuration not stated)	-15	-1	113	3.8*	58	98
Brc1ccccc1-n1nnc(-c2ccnc3ccccc23)n1	3	x	99	1.4	22	x
COc1cc(/C=C/[N+](=O)[O-])ccc1OCc1cccc(C(=O)O)c1	90*	93*	17	4.4*	-58	20
COC(=O)C1=C(C)NC(C)=C(C(=O)OC)C1c1ccc(OC(=O)c2oc3ccccc3c2C)c(OC)c1	9	4	92	1.1	3	99
N/C(=N/OC(=O)c1ccccc1Cl)c1nonc1N	-11	13	110	4.9*	19	92
CCCN(CCC)C(=O)C1CC(=O)OC12CCCCC2 (configuration not stated)	2	7	98	1.3	18	97
On1nnc2ccc3ccccc3c21	8	3	93	1.1	-5	98
CN(C)C(=O)c1nc2ccc(Cl)cn2c1CN1CCCC(OCc2ccccc2)C1 (configuration not stated)	4	10	96	0.99	-12	101
O=C(CCC1CCCCC1)NCc1ccccn1	1	6	99	1.6	4	97
CC1Oc2ccccc2C=C1/C=N/NC(=O)c1ccccc1 (configuration not stated)	-37	-4	133*	1.8	44	107
O=[N+]([O-])/C(C(Cl)=C(Cl)Cl)=C(/NC1CC1)Sc1ccccc1	4	-2	96	1.2	-8	104
O=C(COC(=O)CCSc1ccccc1Cl)NCc1ccco1	-8	2	106	0.98	4	102
O=C(OCC(F)(F)F)c1cccc(COc2ccc3ccccc3c2)c1	88*	102*	19	8.1*	-44	15
O=C(CSc1nc2[nH]ncc2c(=O)[nH]1)Nc1ccccc1	-2	6	100	1	9	99
CC(C)C1=Nc2cccc3cccc(c23)N1	3	-10	98	0.68	-2	109
COc1ccc(NC(=O)CN2C(=O)C(c3ccccc3)=NC23CCCCCC3)cc1	7	-8	94	1.1	8	106
O=C(COC(=O)CCC(NC(=O)OCc1ccccc1)C(=O)OCC(=O)Nc1ccccc1)Nc1ccccc1 (configuration not stated)	1	-6	99	0.98	-14	108
Nc1nc(-c2ccccc2)c(N=Nc2cccnc2)s1	10	14	88	1	-12	92
N/C(=N\OC(=O)/C=C/c1ccc(Br)cc1)c1ccccn1	-23	24	121	3.9*	188*	78
O=C(N/N=C/c1cccs1)c1cncc(Br)c1	-5	10	105	1.4	6	95
Cc1c(C(=O)NCC2CCCO2)oc2ccc(S(=O)(=O)N3CCCC3)cc12 (configuration not stated)	-8	12	106	0.37	-7	94
Brc1c(CSc2nc3ccccc3s2)nc2ncccn12	-36	-6	133*	4.5*	68	101
c1ccc(-n2cnc3cc(NCc4ccccn4)ccc32)cc1	-33	3	131*	2.1	86	101
Cc1nn(-c2nc3ccccc3s2)c(N)c1-c1ccccc1	-47	-22	143*	7.6*	122	119
COc1ccc(/C=C(\NC(=O)c2ccccc2)C(=O)OC[C@@H]2CCC[N+]3(C)CCCCC23)cc1OC (some centres not stated)	0	13	98	1.3	21	97
SMILES	STAT1 inh	STAT3 inh	STAT1 act	NF-kB neuron act	APP 5'UTR act	STAT3 activator
COc1ccc(Cl)cc1C(=O)Nc1ccc2c(c1)OCO2	-38	-55	135*	1.2	39	151*
O=[N+]([O-])c1ccc2nc(-c3ccccc3)n(OCc3ccc(Cl)cc3)c2c1	-22	4	120	5.1*	40	97
O=C(Nc1nc(-c2ccccn2)cs1)c1ccc2c(c1)OCCO2	-35	x	131*	2.7	110	x
COc1ccc(/C=N/Nc2nccnc2Cl)cc1	-4	37	103	3.2	164*	69
c1ccc(-c2noc(-c3ccncc3)n2)nc1	-26	34	124	2	104	72
C=CCNC(=O)CCc1nnc(C2(c3ccc(Cl)cc3)CCC2)o1	-46	-8	140*	2.9	57	114
CN=c1scc(-c2ccc(F)cc2)n1/N=C/c1ccc(O)c(O)c1	47*	-4	55	0.96	-37	104
Oc1ccccc1C=NCC(O)c1ccccc1 (configuration not stated)	0	-1	100	0.95	-9	101
N#C/C(=C\c1ccc(Cl)c([N+](=O)[O-])c1)c1ccccn1	2	16	97	1.2	42	90
COc1ccc(-c2csc(NC(=O)CC(C)C)n2)cc1	-9	11	108	2.1	36	92
Cc1ccc(Nc2nc(N)nc(CSc3nccn3C)n2)cc1	-50	-5	146*	3.8*	140*	108
CC(C)c1ccc(-n2c(-c3ccccc3)c[n+]3c2CCc2ccccc2-3)cc1	40*	80*	63	1.4	-13	35
O=S1(=O)C=C(Sc2nc3ccccc3s2)c2ccccc21	7	-33	95	0.14	-96	134*
O=C(CNC(=O)c1ccc(Cl)cc1)OCc1nc2ccccc2s1	4	-23	97	1	3	119
CC(C)c1cc(C(=O)Nc2cc(Cl)ccc2O)no1	3	4	97	8.6*	139*	101
CCc1ccc(OCC(=O)Nc2ccc(-c3nc4ccccc4o3)c(O)c2)cc1	-5	24	105	1.6	7	87

Screening data (PubChem)
